Broadly, the Ki is the equilibrium dissociation constant of an inhibitor or competing ligand from its target. Read a high Ki as weaker binding.

This note sets out measurements from ChEMBL document CHEMBL1148743, “C1'-cycloalkyl side chain pharmacophore in tetrahydrocannabinols” (J Med Chem, 2007).

The target of one test is Cannabinoid receptor 1 (Rattus norvegicus, UniProt P20272). Description: Displacement of [3H]CP-55940 from CB1 receptor in rat brain synaptosomal membrane. The format is cell membranes. An outline of the steps: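 Rat forebrain synaptosomal membranes prepared from frozen brains serve as CB1 source. Binding is competition against tritiated CP-55,940, run in 96-well filter format, and IC50 values are taken from displacement. Filters are washed in buffer containing 0.5% BSA and counted by scintillation. Ki is the mean of three independent experiments, each run in duplicate.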

A further test deals with Cannabinoid receptor 2 (Mus musculus, UniProt P47936). Description: Displacement of [3H]CP-55940 from CB2 receptor in mouse spleen membrane. The class given is cell membranes. An outline of the steps:
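CB2 sites are measured with membranes prepared from frozen mouse spleen. Binding is competition against tritiated CP-55,940, run in 96-well filter format, and IC50 values are taken from displacement. Filters are washed in buffer containing 0.5% BSA and counted by scintillation. Ki is the mean of three independent experiments, each run in duplicate.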
A general note: Loss of bound radioactivity is the signal in a displacement assay; it reports binding, not function.

Test [1] in a line: Selectivity for mouse CB2 receptor over rat CB1 receptor.

Sequence of Cannabinoid receptor 2 (P47936 whole entry): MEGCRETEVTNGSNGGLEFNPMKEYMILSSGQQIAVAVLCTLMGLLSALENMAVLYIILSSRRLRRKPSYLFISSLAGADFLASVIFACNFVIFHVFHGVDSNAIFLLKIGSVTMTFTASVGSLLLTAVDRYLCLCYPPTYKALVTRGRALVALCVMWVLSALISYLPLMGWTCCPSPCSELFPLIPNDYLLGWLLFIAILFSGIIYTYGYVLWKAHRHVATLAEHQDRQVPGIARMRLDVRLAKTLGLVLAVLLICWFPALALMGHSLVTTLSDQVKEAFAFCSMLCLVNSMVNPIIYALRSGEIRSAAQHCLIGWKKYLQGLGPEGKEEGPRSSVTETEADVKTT
Sequence of Cannabinoid receptor 1 (P20272 whole entry): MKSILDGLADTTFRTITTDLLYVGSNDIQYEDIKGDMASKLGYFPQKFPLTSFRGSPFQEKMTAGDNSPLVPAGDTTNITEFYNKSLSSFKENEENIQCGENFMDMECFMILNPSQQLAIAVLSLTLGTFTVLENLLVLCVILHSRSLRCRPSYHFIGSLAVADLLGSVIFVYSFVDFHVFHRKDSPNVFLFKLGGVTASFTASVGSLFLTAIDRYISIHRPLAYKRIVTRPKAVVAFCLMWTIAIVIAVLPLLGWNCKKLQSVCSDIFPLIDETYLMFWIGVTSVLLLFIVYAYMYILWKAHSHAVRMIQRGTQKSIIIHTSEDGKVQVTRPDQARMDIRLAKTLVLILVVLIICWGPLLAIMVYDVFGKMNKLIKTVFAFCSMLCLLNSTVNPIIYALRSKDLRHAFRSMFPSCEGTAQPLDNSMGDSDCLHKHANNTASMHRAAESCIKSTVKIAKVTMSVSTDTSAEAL

For the molecule `CCCC/C=C\C1(c2cc(O)c3c(c2)OC(C)(C)[C@@H]2CC=C(C)C[C@@H]32)CCCC1` (relative stereo), the Ki was 0.72 nM on Cannabinoid receptor 1 and 1.8 nM at Cannabinoid receptor 2.
Take `CCCCCCCC1(c2cc(O)c3c(c2)OC(C)(C)[C@@H]2CC=C(C)C[C@@H]32)CCC1`: the Ki at Cannabinoid receptor 1 was found to be 2.7 nM; on Cannabinoid receptor 2, 52.3 nM. For the same molecule, the Selectivity ratio in test [1] is 20.
With `CCCC/C=C\C1(c2cc(O)c3c(c2)OC(C)(C)[C@@H]2CC=C(C)C[C@@H]32)CC1`, the Ki worked out at 1.5 nM on Cannabinoid receptor 1 and 1.7 nM at Cannabinoid receptor 2.
With `CCCCCCCc1cc(O)c2c(c1)OC(C)(C)[C@@H]1CC=C(C)C[C@@H]21`, the Ki stood at 8.8 nM at Cannabinoid receptor 1 and 20.8 nM at Cannabinoid receptor 2.
As to `CCCCCCCC1(c2cc(O)c3c(c2)OC(C)(C)[C@@H]2CC=C(C)C[C@@H]32)CC1` (relative stereo), the Ki on Cannabinoid receptor 1 turned out to be 0.48 nM; on Cannabinoid receptor 2 it was 4.2 nM.
The corresponding values for `CCCCCCCC1(c2cc(O)c3c(c2)OC(C)(C)[C@@H]2CC=C(C)C[C@@H]32)CCCC1` are 9.9 nM and 45.5 nM.
The corresponding values for `CCCC/C=C\C1(c2cc(O)c3c(c2)OC(C)(C)[C@@H]2CC=C(C)C[C@@H]32)CCC1` are 0.93 nM and 1.2 nM.
In the same order, the values of `CCCCCCCC1(c2cc(O)c3c(c2)OC(C)(C)[C@@H]2CC=C(C)C[C@@H]32)CCCCC1` are 13.6 nM and 143 nM.
Turning to `CCCCCCC1(c2cc(O)c3c(c2)OC(C)(C)[C@@H]2CC=C(C)C[C@@H]32)CCC1`, the Ki at Cannabinoid receptor 1 stood at 1.5 nM; at Cannabinoid receptor 2, 11.5 nM. Besides, the Selectivity ratio in test [1] worked out at 8.
With `CCCCCCC1(c2cc(O)c3c(c2)OC(C)(C)[C@@H]2CC=C(C)C[C@@H]32)CCCCC1`, the Ki at Cannabinoid receptor 1 turned out to be 18.4 nM; on Cannabinoid receptor 2 it was 23.5 nM.
In the same order, the values of `CCCC/C=C\C1(c2cc(O)c3c(c2)OC(C)(C)[C@@H]2CC=C(C)C[C@@H]32)CCCCC1` are 3.9 nM and 4.9 nM.
